# Measured values taken from PubChem BioAssay AID775 (SRMLSC, 2007).
# In all, about 130,000 compounds went through this assay and about 900 (0.69%) were called active. Many of the other results were omitted from the sample, so actives are more common in it than they were. A number with no mark means an inactive call.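 The calls were made as follows: active = inhibition above a set limit, placed 3 SD over the median of all compounds (cut at about 26% in these data); inactive = the rest.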
# Test: compounds extending yeast replicative lifespan, primary screen, S. cerevisiae, OD615 (AID 775);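 also: 0% = nicotinamide-treated wells and 100% = cells grown without nicotinamide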
# Conditions: S. cerevisiae growth with nicotinamide, at 10 µM, stronger effect = higher value, deaD strain in restrictive glucose medium
# Outline: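 assay system = DeaD-strain S. cerevisiae | buffer or medium = restrictive glucose medium | reagent = 1.5 mM nicotinamide | compound = 10 µM single point, 0.25% DMSO | incubation = 48 h compound exposure at 30 °C, humidified | signal = OD615 measurement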
row,SMILES,inhibition of the nicotinamide effect
1,CC(CC(=O)N1CCN(c2ccccc2)CC1)c1ccccc1 (stereo unspecified),-11.3%
2,CCOC12CC(C)(C)CC(C)(CC3=C1C(=O)CC(C)(C)C3)C2 (stereo unspecified),7.4%
3,Cc1cccc(N=C2NN=C(c3c[nH]c4ccccc34)CS2)c1,5.95%
4,Cc1cc(O)ccc1NC1=CC(=O)CC(C)(C)C1,11.5%
5,O=C(CS(=O)(=O)Cc1ccccc1)NCC1CCCO1 (stereo unspecified),46.3% (active)
6,CCCc1nc2c(c(=O)c3ccccc3n2C)c(=O)n1C1CCCCCC1,47.5% (active)
7,O=C(CN1C(=O)CCC1=O)Nc1ccc(S(=O)(=O)N2CCOCC2)cc1,-14.7%
8,Cc1sc(NC(=S)NC(=O)c2cccs2)nc1-c1ccc(CC(C)C)cc1,-13.7%
9,COC(=O)c1ccccc1OCC(=O)N1CCN(c2ccc(Cl)cc2)CC1,-19.3%
10,CC(C)C(C)(C#N)NC(=O)CSc1nc2scc(-c3ccccc3)c2c(=O)[nH]1 (stereo unspecified),7.12%
11,CCC1=NN(C(=O)Cc2ccc([N+](=O)[O-])cc2)C(O)(c2ccc(Br)cc2)C1 (stereo unspecified),3.83%
12,CCn1nc(C(=O)OCC(=O)N2c3ccccc3CC2C)c2ccccc2c1=O (stereo unspecified),-14.7%
13,CCOc1ncccc1C(=O)N(C)CC(=O)Nc1ccc(F)cc1,0.31%
14,O=C(/C=C/c1ccccc1[N+](=O)[O-])NCC1CCCO1 (stereo unspecified),1.94%
15,C/C(=N/NC(=O)c1ccc(Br)o1)c1ccc(C)o1,-2.27%
16,Cc1ccc(S(=O)(=O)Nc2ccccc2CNc2c(C)n(C)n(-c3ccccc3)c2=O)cc1,43% (active)
17,O=C(NCCOCc1ccc(Cl)cc1)c1ncn[nH]1,1.27%
18,Cc1cc(NS(=O)(=O)c2ccc(NC(=S)NC(=O)c3ccc(F)cc3Cl)cc2)no1,-5.54%
19,CCC(NC(=O)c1ccccc1NC(=O)c1ccccc1)C(=O)NNC(=O)CSc1nc2ccccc2o1 (stereo unspecified),-3.91%
20,CC(C)C(=O)N1CCN(CCN=CC2=C(O)CC(c3ccco3)CC2=O)CC1 (stereo unspecified),-8.76%
21,O=C(Nc1ccc2ccccc2c1)/C(=C\c1ccc2c(c1)OCO2)NC(=O)c1ccco1,2.64%

row,SMILES,inhibition of the nicotinamide effect
1,O=C1/C(=C\c2cccnc2)CN(Cc2ccccc2)C/C1=C\c1cccnc1,54.9% (active)
2,COc1ccc(-n2c(C)cc(C(=O)COC(=O)c3cc(OC)c(OC)cc3NC(=O)c3cccs3)c2C)cc1,1.08%
3,Cc1ccc(C(=O)OC2=CC(=O)CC(C)(C)C2)cc1,72.5% (active)
4,O=C1Nc2cc(Cl)c(Cl)cc2N(O)N1c1cc(Cl)cc(Cl)c1,110% (active)
5,COc1ccc(NC(=O)COC(=O)c2ccc(NS(=O)(=O)/C=C/c3ccccc3)cc2)cc1,3.99%
6,CC(C)(C)c1ccc(C(=O)CSc2ncn[nH]2)cc1,-10.2%
7,COCCn1c(=O)[nH]c(=O)c2cc(C(=O)c3cc(OC)ccc3O)cnc21,-5.05%
8,Cc1nnc(-c2ccc(Oc3ccc(C)c(C)c3)c([N+](=O)[O-])c2)o1,-6.06%
9,O=C1OC(c2ccc(Cl)cc2)=N/C1=C\c1cccnc1,20.7%
10,COC(=O)/C(C#N)=C/c1occc1C,-5.74%
11,CCCc1cc(=O)[nH]c(SCc2cc(=O)oc3c(C)c(C)ccc23)n1,4.9%
12,CC1(C)CC(=O)C(N=Nc2ccc(S(=O)(=O)N3CCCCCC3)cc2)=C(O)C1,-0.81%
13,O=C(Cc1cccc2ccccc12)NCCC1=CCCCC1,10.1%
14,O=C(Oc1ccc([N+](=O)[O-])cc1)c1ccc2ccccc2n1,75.9% (active)
15,O=C(/C=C/c1ccc([N+](=O)[O-])cc1)NCCSCc1ccco1,-1.15%
16,COC(=O)C1=CN(C)C=C(C(=O)OC)C1c1ccc(Cl)cc1Cl,-5.36%
17,Cc1cc(Cl)ccc1NC(=S)NCCCN1CCCC1=O,3.7%
18,Cc1ccc(NC(=O)CCC(=O)N/N=C/c2ccco2)c(C)c1,0.43%
19,Cc1ccccc1NC(=O)c1ccccc1,43.2% (active)
20,COc1ccccc1C1CC(=O)n2c(nc(-c3ccccc3)c2-c2ccccc2)S1 (stereo unspecified),0.78%
21,CC(C)CNC(=S)NC(=O)c1ccc(Cl)cc1,-5.06%

row,SMILES,inhibition of the nicotinamide effect
1,O=C(CSc1nc2ccccc2o1)N1c2ccccc2Sc2ccc(Cl)cc21,-7.73%
2,COc1cc(/C=N\NC(=O)c2nonc2N)c(OC)cc1Br,5.5%
3,N#C/C(=C\c1ccccc1C(F)(F)F)C(=O)Nc1ccccc1F,6.56%
4,O=C(Cc1coc2ccc3ccccc3c12)NCc1cccs1,-1.99%
5,CC1Cc2ccccc2N1C(=O)CSc1nc2ccccc2o1 (stereo unspecified),-13.2%
6,CC(NC(=S)Nc1ccc(S(N)(=O)=O)cc1)c1ccc2c(c1)OCO2 (stereo unspecified),-4.33%
7,COC(=O)C1=NNC2(c3ccc(C)cc3)C(=O)N(c3cccc(C)c3C)C(=O)C12 (stereo unspecified),14.3%
8,CN(c1ccccc1)c1nc(N)c([N+](=O)[O-])c(NCc2ccco2)n1,8.11%
9,COc1cc(OC)nc(S(C)(=O)=O)n1,2.39%
10,CCCCN(CC)C(=O)c1ccc2c(c1)OCO2,-2.79%
11,Cc1cccc(NC(=O)/C=C/c2ccc3c(c2)OCO3)n1,-5.25%
12,CCOC(=O)NN1C(=O)c2ccccc2NC1c1cccc(O)c1 (stereo unspecified),-1.57%
13,O=c1nc2s/c(=C\c3ccco3)c(=O)n2nc1Cc1ccccc1,26.9% (active)
14,Cc1cc(Cl)ccc1OCCCC(=O)NCc1ccncc1,1.85%
15,COc1ccc(-c2cc(C(F)(F)F)nc(SCC(=O)Nc3ccc4c(c3)OCO4)n2)cc1OC,3.91%
16,Cn1c(=O)c(Sc2ccc(Cl)cc2)c(O)c2ccccc21,29.7% (active)
17,Cc1ccccc1N/C(SCc1ccc(Cl)cc1)=C(/C#N)C(N)=O,1.27%
18,CCC(=NC1CC(C)(C)NC(C)(C)C1)C1=C(O)CC(C)(C)CC1=O,36.4% (active)
19,Cc1cccc(N2C(=O)SC(SC(=Nc3ccccc3)Nc3ccccc3)C2=O)c1 (stereo unspecified),7.31%
20,COc1ccc(C(CC(=O)c2ccccc2)S(=O)(=O)c2ccccc2)cc1 (stereo unspecified),-1.04%
21,Cc1ccc(C(=O)OCc2nc(N)nc(Nc3ccccc3C)n2)cc1,-3.73%

row,SMILES,inhibition of the nicotinamide effect
1,Oc1c(CN2CCN(c3ccc(F)cc3)CC2)cc(Cl)c2cccnc12,-13.6%
2,Cn1cc([N+](=O)[O-])c(C(=O)Nc2cnn(Cc3ccc(F)cc3)c2)n1,10.4%
3,O=C(OC1CCOC1=O)c1cccc(S(=O)(=O)Nc2ccc(F)cc2)c1 (stereo unspecified),1.4%
4,COc1ccc(C(CC(=O)Nc2ccc(C)cc2)NC(=O)C(F)(F)F)cc1 (stereo unspecified),-0.39%
5,Cc1nc2c(C(=O)NCc3cccs3)cnn2c(C)c1Cc1ccc(F)cc1,7.32%
6,CCOC(=O)c1c(NC(=O)Cn2nc(C(F)(F)F)cc2C)sc2c1CCC2,-3.99%
7,O=C(CSc1ccccn1)Nc1nc2c(ccc3ccccc32)s1,-4.27%
8,CCCn1c(=O)c2c(C(F)(F)F)cc(-c3cccs3)nc2n(CCC)c1=O,3.84%
9,Cc1c(NS(=O)(=O)c2ccc(NC3CCCC3)c([N+](=O)[O-])c2)c(=O)n(-c2ccccc2)n1C,-2.8%
10,CCc1cc(-c2n[nH]c(=S)n2CC(C)C)cs1,7.5%
11,COc1cc(C(=O)Nc2cc(C(F)(F)F)ccc2N2CCOCC2)ccc1O,-3.94%
12,CCCN1Cc2cccc(C(=O)NCc3ccccc3)c2C1=O,-14.6%
13,C/C(=N\c1nc2ccccc2n1C)c1cc(Cl)ccc1O,-13.3%
14,O=C1CC(c2ccccc2)CC(O)=C1C=NCCN1CCOCC1 (stereo unspecified),70.8% (active)
15,O=C(C(Cl)Cl)N1CCN(c2ccccn2)CC1,1.15%
16,O=C(Cc1ccccc1)NNC1CC(=O)N(c2ccc(Br)cc2)C1=O (stereo unspecified),-4.42%
17,Cc1cc(C(=O)NNC(=S)Nc2ccccc2C)cs1,4.51%
18,Cc1cc(C=O)c(C)n1-c1ccc(NC2CCCCC2)c([N+](=O)[O-])c1,-25.3%
